In the library only some 2.9% were active in any assay of this set; here they are far more common.
TRPC4 act – TRPC4 (mouse) channel activation; B-score at 10 µM; hit rate 0.49% among 310,000; HEK293 TRPC4beta/mu-opioid, Fluo4 calcium fluorescence; active compounds read high;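 active = B-score above 5 SD of library B-scores, and initial fluorescence ratio not above library mean plus 5 SD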;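 also: positive B-score marks a calcium rise read as TRPC4 activation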
Target sequence (Q9QUQ5 whole entry, looked up): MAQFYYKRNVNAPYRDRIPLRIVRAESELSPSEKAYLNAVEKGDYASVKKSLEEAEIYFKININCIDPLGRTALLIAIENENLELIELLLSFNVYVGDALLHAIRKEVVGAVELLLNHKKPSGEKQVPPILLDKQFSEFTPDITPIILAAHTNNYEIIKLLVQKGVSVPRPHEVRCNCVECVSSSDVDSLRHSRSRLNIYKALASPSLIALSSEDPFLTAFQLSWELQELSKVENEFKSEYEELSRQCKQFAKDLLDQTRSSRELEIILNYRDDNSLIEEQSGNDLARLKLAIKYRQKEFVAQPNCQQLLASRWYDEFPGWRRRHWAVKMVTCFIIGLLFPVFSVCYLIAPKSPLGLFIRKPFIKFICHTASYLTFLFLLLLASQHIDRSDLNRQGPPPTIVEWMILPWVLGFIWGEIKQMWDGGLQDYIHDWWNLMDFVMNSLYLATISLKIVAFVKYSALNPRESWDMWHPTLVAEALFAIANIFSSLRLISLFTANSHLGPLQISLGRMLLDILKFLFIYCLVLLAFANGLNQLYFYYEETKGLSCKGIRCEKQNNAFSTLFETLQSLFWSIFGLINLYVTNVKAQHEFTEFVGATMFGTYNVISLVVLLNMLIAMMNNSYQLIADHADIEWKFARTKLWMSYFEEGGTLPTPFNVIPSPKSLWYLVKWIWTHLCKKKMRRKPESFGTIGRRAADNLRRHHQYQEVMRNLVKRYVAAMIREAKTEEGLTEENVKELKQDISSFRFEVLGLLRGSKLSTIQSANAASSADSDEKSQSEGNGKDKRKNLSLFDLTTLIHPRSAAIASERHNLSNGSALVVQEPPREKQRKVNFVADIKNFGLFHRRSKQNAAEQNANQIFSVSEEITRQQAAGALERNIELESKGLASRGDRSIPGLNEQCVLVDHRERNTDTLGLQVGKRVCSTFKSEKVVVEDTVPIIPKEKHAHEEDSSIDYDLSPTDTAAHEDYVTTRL
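System: HEK293 cells stably co-expressing mouse TRPC4beta and mu-opioid receptor; Schedule: Fluo4 dye loading 45 min at room temperature, 110 s recording; Detection: Fluo4 fluorescence, kinetic; Evaluation: B-scored integrated calcium fluorescence ratio; Controls: buffer (low) and maximal DAMGO (high).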
TRPC6 act – activates the mouse TRPC6 cation channel | Q61143 | HEK293-TRPC6 membrane potential dye fluorescence; active compounds read high | B-score at 10 µM | hit rate 0.13% among 310,000 | AID 2550;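 active = B-score of the integrated fluorescence ratio above library mean plus 3 SD, and starting fluorescence ratio within library mean plus 5 SD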;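 also: higher score means more depolarization so channel activation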
TRPC6 inh – mouse TRPC6 channel inhibition; B-score at 10 µM; HEK293-TRPC6, membrane potential dye, ACh-evoked depolarization; active compounds read low; Q61143; hit rate 1.1% among 310,000;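 active = B-score under library mean minus 3 SD, initial fluorescence not abnormally high, positive integrated signal ratio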;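 also: B-score derived from integrated fluorescence ratio over the kinetic read; more negative B-score means stronger inhibition of depolarization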
TRPC4 block – TRPC4 (mouse) channel inhibition. Q9QUQ5. HEK293 TRPC4beta/mu-opioid, DAMGO-evoked Fluo4 calcium flux; active compounds read low. B-score at 10 µM. hit rate 0.39% among 300,000. AID 2247;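 active = B-score over 3 SD under the library average, no early fluorescence shift, positive overall ratio signal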
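Assay system: Stable TRPC4beta/mu-opioid receptor HEK293 cells | Reagent: DAMGO in two steps, submaximal then maximal | Compound dosing: Single concentration per test compound | Signal: Fluo4 Ca2+ flux fluorescence | Evaluation: Per-well B score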
Kir21 inh – Kir2.1 (mouse) channel inhibition. B-score at 10 µM. HEK293-Kir2.1, FluxOR thallium flux fluorescence; active compounds read low. hit rate 0.85% among 310,000. AID 1672;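 active = fluorescence ratio B-score at or below minus 3 SD of library scores, with starting-brightness B-score within 2 SD, cut at about -4.2 in these data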;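 also: channel flux triggered by added potassium and thallium sulfate stimulus; B-score of peak minus minimum fluorescence over baseline after thallium stimulus; more negative B-score means stronger Kir2.1 block with less thallium influx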
TRPC4 potent – allosteric potentiators of mouse TRPC4 channel. HEK293 TRPC4beta/mu-opioid, DAMGO EC20, Fluo-4 Ca2+ flux; active compounds read high. B-score at 10 µM. hit rate 0.42% among 310,000;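 active = B-score of calcium response area above 5 SD of library B-scores, with initial fluorescence ratio within 5 SD of library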;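 also: B-score of integrated fluorescence ratio over time as area under calcium response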
TRPC4 sel inh 2 – second selectivity test of TRPC6 inhibitors: effect on mouse TRPC4. HEK293 TRPC4/MOR, membrane potential dye fluorescence; channel activated by saturating DAMGO dose. hit rate 42% among 920. AID 2776. inhibition, % at 10 µM. shares compounds with TRPC6 inh;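 active = compounds whose fluorescence signal differed from control wells by over 3 SD, either direction, in both duplicate plates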
TRPC4 spec – tests whether TRPC6 inhibitors also affect mouse TRPC4 | shares compounds with TRPC6 inh | HEK293 TRPC4/mu-opioid, membrane potential fluorescence | activity change, negative = inhibition, % at 10 µM | hit rate 61% among 920 | AID 2777;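 active = rise or fall in signal beyond 3 SD of buffer-only wells in both replicate plates, either sign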;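 also: integrated kinetic ratio of fluorescence range over baseline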
HEK293 MPD ctr 2-1 – second counter-screen for TRPC6 inhibitors: parental HEK293 cells; shares compounds with TRPC6 inh; parental HEK293 membrane potential dye fluorescence; maximal acetylcholine challenge after compound addition; signal change vs control, % at 10 µM; hit rate 31% among 920;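 active = membrane potential signal moving either way by over 3 SD of the maximum-effect control, in both duplicate plates, meaning non-specific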
HEK293 MPD ctr-1 – checks TRPC6 inhibitor effects in parental HEK293 cells. shares compounds with TRPC6 inh. parental HEK293 membrane potential dye fluorescence. membrane potential signal change, % at 10 µM. hit rate 60% among 920. AID 2780;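 active = membrane potential signal shifting up or down by more than 3 SD of buffer-only wells, on both duplicate plates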
HEK293 MPD ctr-2 – parental HEK293 nonspecific activity of TRPC6 modulators. membrane potential signal change, % at 10 µM. AID 488924. hit rate 51% among 2,400. shares compounds with TRPC6 inh. membrane potential dye fluorescence;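 active = membrane potential signal moves up or down beyond 5 SD from buffer-only wells, on both duplicate plates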
HEK293 MPD ctr 2-2 – second counter-screen for TRPC6 modulators: effect in parental HEK293 cells; shares compounds with TRPC6 inh; membrane potential dye fluorescence; after compound, maximal acetylcholine stimulation; inhibition, % at 10 µM; hit rate 14% among 2,400; AID 488926;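 active = membrane potential signal drops by more than 5 SD from the mean control signal, in both duplicate plates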;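 also: plate controls were acetylcholine ECmax control wells for no effect and buffer only wells for full effect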
TRPC4 ctr mod – selectivity of TRPC6 modulators against mouse TRPC4 | HEK293 TRPC4/mu-opioid, membrane potential fluorescence | hit rate 69% among 2,400 | shares compounds with TRPC6 inh | percent change from control (negative = decrease, positive = increase), % at 10 µM;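 active = membrane potential signal moved up or down beyond 5 SD of buffer control wells, in both duplicate plates, actives on both sides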;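 also: plate controls were assay buffer wells for no effect and DAMGO maximal-effect wells for full effect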
TRPC4 ctr inh 2 – second check of whether TRPC6 modulators also affect mouse TRPC4. shares compounds with TRPC6 inh. HEK293 TRPC4/mu-opioid, membrane potential dye fluorescence; stimulated with maximal-effect DAMGO. inhibition, % at 10 µM. hit rate 55% among 2,400;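 active = drop in membrane potential signal beyond 5 SD of the control wells in both duplicate plates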;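 also: TRPC4 counter screen for TRPC6 hits run under conditions tuned for TRPC6 not TRPC4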
TRPC6 block conf – mouse TRPC6 inhibitor confirmation. inhibition, % at 10 µM. shares compounds with TRPC6 inh. hit rate 43% among 3,300. HEK293-TRPC6, membrane potential dye, ACh-evoked depolarization. AID 488960;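 active = fluorescence ratio falls more than 5 SD below the full-stimulation control mean, in both duplicate runs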;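 also: integrated fluorescence ratio of peak minus minimum over baseline after agonist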
TRPC6 act conf – mouse TRPC6 activator confirmation. activation, % at 10 µM. AID 488961. shares compounds with TRPC6 inh. HEK293-TRPC6 membrane potential dye fluorescence, FDSS. hit rate 11% among 2,800;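 active = ratio signal rise beyond 5 SD above unstimulated control wells' mean, seen in both duplicate runs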;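 also: plate controls were buffer EC0 wells for no effect and acetylcholine ECmax response for full effect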
* marks the source's active call; other numbers are inactive results; i = inactive; x = no result given.

SMILES | TRPC4 act | TRPC6 act | TRPC6 inh | TRPC4 block | Kir21 inh | TRPC4 potent | HEK293 MPD ctr-2 | HEK293 MPD ctr 2-2 | TRPC4 ctr mod | TRPC4 ctr inh 2 | TRPC6 block conf | TRPC6 act conf | others
COc1ccc(-c2cc3nc(C)cc(N)n3n2)cc1 | i | i | -5* | i | 1.4 | i | -143%* | i | -22%* | i | i | i
Cc1cccc(NCC(=O)N/N=C\c2c[nH]c3ccccc23)c1 | i | i | -5.8* | i | 0.82 | i | -63%* | i | -20%* | 40%* | 38%* | i
Brc1ccccc1OCCCN1CCCC1 | i | i | i | i | 0.08 | i | x | x | x | x | x | x
Cc1cc(C)n(-c2nc(NCCCN(C)C)c3c4c(sc3n2)CCCC4)n1 | i | i | -7.1* | i | -1.9 | i | x | x | x | x | 57%* | i | TRPC4 sel inh 2=66%*;TRPC4 spec=i;HEK293 MPD ctr 2-1=i;HEK293 MPD ctr-1=i
Cc1oc(-c2ccc(Cl)cc2)nc1CN1CCCC(C(=O)NCc2ccccn2)C1 (stereo unspecified) | i | 16* | -5.8* | i | -1.4 | i | 160%* | i | 18%* | 72%* | 64%* | 144%*
COc1cccc(CNC(=O)Cn2ncc3c(=O)oc4ccccc4c32)c1 | i | i | i | i | 0.12 | i | x | x | x | x | x | x
Cc1ccccc1NCC(=O)N/N=C/c1c[nH]c2ccccc12 | i | i | i | i | -1.2 | i | x | x | x | x | x | x
COc1ccc[nH]c1=O | i | i | -6* | i | -0.13 | i | i | i | i | i | i | i
COc1ccccc1CNC(=O)C1CC2Cn3c(nc4cc(C)c(C)cc43)C2N1C (stereo unspecified) | i | i | i | i | -1.3 | i | x | x | x | x | x | x
O=C(COC(=O)CCC(=O)c1cccs1)NC(=O)c1ccc(OC(F)F)cc1 | i | i | i | i | 0.91 | i | x | x | x | x | x | x
COc1ccccc1C1CCN(Cc2ccc(Cl)c(Cl)c2)CC1 | i | i | i | i | -0.37 | i | x | x | x | x | x | x
COc1cc(OC)c2nc(C)c3c(c2c1)N(c1ccc(O)cc1)CC3 | i | i | -7.2* | i | -2.5 | i | -174%* | 101%* | -18%* | 42%* | i | i

Compound activity as filed in PubChem.
